# Legend:
# U-251 = assay: Antiproliferative activity against human U251 cells after 48 hrs; format: functional; details: U-251, 48 h
# How it was run: (§1)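 NCI 60-cell-line screen. Lines grown in RPMI 1640 with 5% fetal bovine serum and 2 mM L-glutamine, plated at 5,000–40,000 cells/well according to doubling time, left 24 h at 37 °C in 5% CO2. Drug stocks in DMSO at 400-fold the top final concentration. Five 10-fold dilutions, 10−4 to 10−8 M, incubated 48 h. Growth read spectrophotometrically as net protein; GI50 taken as 50% reduction.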
# OVCAR-5 = assay: Antiproliferative activity against human OVCAR5 cells after 48 hrs; format: functional; details: OVCAR-5, 48 h
# How it was run: (§2)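 NCI 60-cell screen. Cells were grown in RPMI 1640 with 5% FBS and 2 mM L-glutamine, then plated at 5,000–40,000 cells/well according to doubling time and preincubated for 24 h at 37 °C in 5% CO2. Compounds were dissolved in DMSO at 400× the top final concentration and tested at five 10-fold dilutions from 10−4 to 10−8 M for 48 h. Growth was read spectrophotometrically; GI50 is 50% net protein reduction.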
# UO-31 = assay: Antiproliferative activity against human UO31 cells after 48 hrs; format: functional; details: UO-31, 48 h; how it was run: as §1
# MDA-MB-435 = assay: Antiproliferative activity against human MDA-MB-435 cells after 48 hrs; format: functional; details: Homo sapiens, MDA-MB-435, 48 h; how it was run: as §2
# NCI-H322M = assay: Antiproliferative activity against human NCI-H322M cells after 48 hrs; format: functional; how it was run: as §2
# MCF7 [1] = assay: Drug level in human MCF7 cells at 10 uM per 10^6 cells after 0.5 hrs; format: ADME, cell-based; details: mcf7, 0.5 h
# How it was run: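 MCF7 cells kept in RPMI 1640 with 10% fetal calf serum at 37 °C, 5% CO2, then treated with 10 μM analog. Intracellular analog measured over time by HPLC-MS in positive-ion MRM mode. Quantified against calibration curves made by spiking an artificial matrix with standards plus internal standard, using analyte/IS peak-area ratios and linear regression. Reported as pmol per 1×10^6 cells.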
# NCI-H460 = assay: Antiproliferative activity against human NCI-H460 cells after 48 hrs; format: functional; details: NCI-H460, 48 h; how it was run: as §2
# CAKI-1 = assay: Antiproliferative activity against human CAKI1 cells after 48 hrs; format: functional; details: CAKI-1, 48 h; how it was run: as §2
# DU-145 = assay: Antiproliferative activity against human DU145 cells after 48 hrs; format: functional; details: DU-145, 48 h; how it was run: as §2
# K562 = assay: Antiproliferative activity against human K562 cells after 48 hrs; format: functional; details: K562, 48 h; how it was run: as §2
# T47D = assay: Antiproliferative activity against human T47D cells after 48 hrs; format: functional; how it was run: as §1
# [2] = Antiproliferative activity against human […] cells after 48 hrs; format: functional; how it was run: as §2
# LOX IMVI = assay: Antiproliferative activity against human LOXIMVI cells after 48 hrs; format: functional; how it was run: as §2
# SK-OV-3 = assay: Antiproliferative activity against human SKOV3 cells after 48 hrs; format: functional; details: SK-OV-3, 48 h; how it was run: as §2
# UACC-62 = assay: Antiproliferative activity against human UACC62 cells after 48 hrs; format: functional; details: UACC-62, 48 h; how it was run: as §1
# SK-MEL-28 = assay: Antiproliferative activity against human SKMEL28 cells after 48 hrs; format: functional; details: SK-MEL-28, 48 h; how it was run: as §2
# HCT-15 = assay: Antiproliferative activity against human HCT15 cells after 48 hrs; format: functional; details: Homo sapiens, HCT-15, 48 h; how it was run: as §2
# BT-549 = assay: Antiproliferative activity against human BT549 cells after 48 hrs; format: functional; details: BT-549, 48 h; how it was run: as §2
# UACC-257 = assay: Antiproliferative activity against human UACC257 cells after 48 hrs; format: functional; details: UACC-257, 48 h; how it was run: as §1
# SK-MEL-2 = assay: Antiproliferative activity against human SKMEL2 cells after 48 hrs; format: functional; details: SK-MEL-2, 48 h; how it was run: as §2
# SNB-75 = assay: Antiproliferative activity against human SNB75 cells after 48 hrs; format: functional; details: SNB-75, 48 h; how it was run: as §2
# MDA-MB-231 = assay: Antiproliferative activity against human MDA-MB-231 cells after 48 hrs; format: functional; details: MDA-MB-231, 48 h; how it was run: as §2
# HOP-62 = assay: Antiproliferative activity against human HOP62 cells after 48 hrs; format: functional; details: HOP-62, 48 h; how it was run: as §2
# MOLT-4 = assay: Antiproliferative activity against human MOLT4 cells after 48 hrs; format: functional; details: MOLT-4, 48 h; how it was run: as §2
# OVCAR-8 = assay: Antiproliferative activity against human OVCAR8 cells after 48 hrs; format: functional; details: OVCAR-8, 48 h; how it was run: as §2
# SF-268 = assay: Antiproliferative activity against human SF268 cells after 48 hrs; format: functional; details: SF-268, 48 h; how it was run: as §2
# MCF7 [3] = assay: Antiproliferative activity against human MCF7 cells after 48 hrs; format: functional, cell-based; details: MCF7, 48 h
# [4] = read-out: Log LC50 (the source's name) (converted)
smiles,measurement,setting,value
C[C@H](NC(=O)CCCCCCCCCCCCCCC[n+]1ccccc1)[C@H](O)c1ccccc1.[Br-],GI50,U-251,2.95 µM
same,CC50,U-251; [4],38.9 µM
same,TGI,U-251; read-out: Log TGI (converted),13.8 µM
same,GI50,OVCAR-5,11 µM
same,CC50,OVCAR-5; [4],51.3 µM
same,TGI,OVCAR-5; read-out: Log TGI (converted),24 µM
same,GI50,UO-31,28.8 µM
same,LC50,UO-31,> 100 µM
same,TGI,UO-31; read-out: Log TGI (converted),95.5 µM
same,GI50,MDA-MB-435,2.63 µM
same,LC50,MDA-MB-435,25.7 µM
same,TGI,MDA-MB-435; read-out: Log TGI (converted),7.24 µM
same,GI50,NCI-H322M,14.5 µM
same,CC50,NCI-H322M; [4],52.5 µM
same,TGI,NCI-H322M; read-out: Log TGI (converted),31.6 µM
same,Drug uptake,MCF7 [1],800 pmol
same,GI50,NCI-H460,2.82 µM
same,CC50,NCI-H460; [4],41.7 µM
same,TGI,NCI-H460; read-out: Log TGI (converted),13.2 µM
same,GI50,CAKI-1,14.1 µM
same,CC50,CAKI-1; [4],53.7 µM
same,TGI,CAKI-1; read-out: Log TGI (converted),27.5 µM
same,GI50,DU-145,12.6 µM
same,CC50,DU-145; [4],50.1 µM
same,TGI,DU-145; read-out: Log TGI (converted),25.1 µM
same,GI50,K562,0.912 µM
same,LC50,K562,77.6 µM
same,TGI,K562; read-out: Log TGI (converted),15.8 µM
same,GI50,T47D,0.933 µM
same,CC50,T47D; [4],58.9 µM
same,TGI,T47D; read-out: Log TGI (converted),10.7 µM
same,GI50,[2],3.63 µM
same,LC50,[2],42.7 µM
same,TGI,[2]; read-out: Log TGI (converted),14.8 µM
same,GI50,LOX IMVI,4.07 µM
same,LC50,LOX IMVI,44.7 µM
same,TGI,LOX IMVI; read-out: Log TGI (converted),14.8 µM
same,GI50,SK-OV-3,3.31 µM
same,CC50,SK-OV-3; [4],35.5 µM
same,TGI,SK-OV-3; read-out: Log TGI (converted),12 µM
same,GI50,UACC-62,1.86 µM
same,LC50,UACC-62,25.1 µM
same,TGI,UACC-62; read-out: Log TGI (converted),5.75 µM
same,GI50,SK-MEL-28,2.34 µM
same,LC50,SK-MEL-28,20.4 µM
same,TGI,SK-MEL-28; read-out: Log TGI (converted),6.03 µM
same,GI50,HCT-15,57.5 µM
same,LC50,HCT-15,> 100 µM
same,TGI,HCT-15; read-out: Log TGI (converted),> 100 µM
same,LC50,BT-549,8.71 µM
same,TGI,BT-549; read-out: Log TGI (converted),0.851 µM
same,GI50,UACC-257,2.24 µM
same,CC50,UACC-257; [4],38.9 µM
same,TGI,UACC-257; read-out: Log TGI (converted),8.32 µM
same,GI50,SK-MEL-2,2.88 µM
same,LC50,SK-MEL-2,60.3 µM
same,TGI,SK-MEL-2; read-out: Log TGI (converted),7.41 µM
same,GI50,SNB-75,1.7 µM
same,CC50,SNB-75; [4],38 µM
same,TGI,SNB-75; read-out: Log TGI (converted),11.2 µM
same,GI50,MDA-MB-231,3.24 µM
same,LC50 (50% lethal concentration),MDA-MB-231,42.7 µM
same,TGI,MDA-MB-231; read-out: Log TGI (converted),33.1 µM
same,GI50,HOP-62,7.08 µM
same,CC50,HOP-62; [4],44.7 µM
same,TGI,HOP-62; read-out: Log TGI (converted),20.4 µM
same,GI50,MOLT-4,4.9 µM
same,LC50,MOLT-4,63.1 µM
same,TGI,MOLT-4; read-out: Log TGI (converted),18.6 µM
same,GI50,OVCAR-8,3.89 µM
same,CC50,OVCAR-8; [4],> 100 µM
same,TGI,OVCAR-8; read-out: Log TGI (converted),22.9 µM
same,GI50,SF-268,3.24 µM
same,LC50,SF-268,43.7 µM
same,TGI,SF-268; read-out: Log TGI (converted),13.2 µM
same,GI50,MCF7 [3],1.48 µM
same,LC50,MCF7 [3],20.9 µM
same,TGI,MCF7 [3]; read-out: Log TGI (converted),4.79 µM
